{"source": "ChEMBL document CHEMBL4622871", "about": "“Synthesis, biological evaluation of benzothiazole derivatives bearing a 1,3,4-oxadiazole moiety as potential anti-oxidant and anti-inflammatory agents” (Bioorg Med Chem Lett, 2020)", "key": {"[1]": {"experiment": "Antioxidant activity assessed as hydrogen peroxide scavenging activity at 100 ug/ml relative to control", "format": "functional"}, "Mus musculus [2]": {"tested_on": "Mus musculus", "experiment": "Antiinflammatory activity in para-xylene-induced mouse model of ear swelling assessed as edema at 100 mg/kg, ip (reference value: 8.70 +/- 0.90 mg)", "format": "functional", "summary_of_the_method": "(§1)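 Mouse ear swelling induced by para-xylene. Dosing was 100 mg/kg intraperitoneal with DMSO as vehicle, and the vehicle group was also given 100. Each group had 5 mice. Edema was recorded in mg as mean ± S.D., and the inhibition rate (%) was taken relative to the vehicle group. Indomethacin at 100 mg/kg served as the reference.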"}, "Mus musculus [3]": {"tested_on": "Mus musculus", "experiment": "Antiinflammatory activity in para-xylene-induced mouse model of ear swelling assessed as inhibition in swelling rate at 100 mg/kg, ip relative to control", "format": "functional", "summary_of_the_method": "as §1"}, "Mus musculus [4]": {"tested_on": "Mus musculus", "experiment": "Antiinflammatory activity in para-xylene-induced mouse model of ear swelling assessed as inhibition in swelling rate at 100 mg/kg, po treated for 1 hr followed by xylene addition relative to control", "format": "functional", "summary_of_the_method": "(§2)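 Mouse ear edema induced by para-xylene. A single oral dose of 100 mg/kg was given at set intervals (1, 2, 3, 4, 5 or 24 h) before xylene was applied. Each group had 5 mice. The inhibition rate (%) was taken relative to the vehicle group. Indomethacin at 100 mg/kg served as the reference.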"}, "Mus musculus [5]": {"tested_on": "Mus musculus", "experiment": "Antiinflammatory activity in para-xylene-induced mouse model of ear swelling assessed as inhibition in swelling rate at 100 mg/kg, po treated for 2 hrs followed by xylene addition relative to control", "format": "functional", "summary_of_the_method": "as §2"}, "Mus musculus [6]": {"tested_on": "Mus musculus", "experiment": "Antiinflammatory activity in para-xylene-induced mouse model of ear swelling assessed as inhibition in swelling rate at 100 mg/kg, po treated for 3 hrs followed by xylene addition relative to control", "format": "functional", "summary_of_the_method": "as §2"}, "Mus musculus [7]": {"tested_on": "Mus musculus", "experiment": "Antiinflammatory activity in para-xylene-induced mouse model of ear swelling assessed as inhibition in swelling rate at 100 mg/kg, po treated for 4 hrs followed by xylene addition relative to control", "format": "functional", "summary_of_the_method": "as §2"}, "Mus musculus [8]": {"tested_on": "Mus musculus", "experiment": "Antiinflammatory activity in para-xylene-induced mouse model of ear swelling assessed as inhibition in swelling rate at 100 mg/kg, po treated for 5 hrs followed by xylene addition relative to control", "format": "functional", "summary_of_the_method": "as §2"}, "Mus musculus [9]": {"tested_on": "Mus musculus", "experiment": "Antiinflammatory activity in para-xylene-induced mouse model of ear swelling assessed as inhibition in swelling rate at 100 mg/kg, po treated for 24 hrs followed by xylene addition relative to control", "format": "functional", "summary_of_the_method": "as §2"}, "Mus musculus [10]": {"tested_on": "Mus musculus", "experiment": "Antiinflammatory activity in para-xylene-induced mouse model of ear swelling assessed as inhibition in swelling rate at 50 mg/kg, po treated for 2 hrs followed by xylene addition relative to control", "format": "functional", "summary_of_the_method": "(§3)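 Mouse ear edema induced by para-xylene. Oral doses were 25, 50 or 100 mg/kg, given 2 h before xylene was applied. Each group had 5 mice. The inhibition rate (%) was taken relative to the vehicle group, with indomethacin as the positive control.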"}, "Mus musculus [11]": {"tested_on": "Mus musculus", "experiment": "Antiinflammatory activity in para-xylene-induced mouse model of ear swelling assessed as inhibition in swelling rate at 25 mg/kg, po treated for 2 hrs followed by xylene addition relative to control", "format": "functional", "summary_of_the_method": "as §3"}, "[12]": {"biological_target": "T1, Prostaglandin G/H synthase 2 (Homo sapiens) (UniProt P35354)", "T1 sequence (whole entry)": "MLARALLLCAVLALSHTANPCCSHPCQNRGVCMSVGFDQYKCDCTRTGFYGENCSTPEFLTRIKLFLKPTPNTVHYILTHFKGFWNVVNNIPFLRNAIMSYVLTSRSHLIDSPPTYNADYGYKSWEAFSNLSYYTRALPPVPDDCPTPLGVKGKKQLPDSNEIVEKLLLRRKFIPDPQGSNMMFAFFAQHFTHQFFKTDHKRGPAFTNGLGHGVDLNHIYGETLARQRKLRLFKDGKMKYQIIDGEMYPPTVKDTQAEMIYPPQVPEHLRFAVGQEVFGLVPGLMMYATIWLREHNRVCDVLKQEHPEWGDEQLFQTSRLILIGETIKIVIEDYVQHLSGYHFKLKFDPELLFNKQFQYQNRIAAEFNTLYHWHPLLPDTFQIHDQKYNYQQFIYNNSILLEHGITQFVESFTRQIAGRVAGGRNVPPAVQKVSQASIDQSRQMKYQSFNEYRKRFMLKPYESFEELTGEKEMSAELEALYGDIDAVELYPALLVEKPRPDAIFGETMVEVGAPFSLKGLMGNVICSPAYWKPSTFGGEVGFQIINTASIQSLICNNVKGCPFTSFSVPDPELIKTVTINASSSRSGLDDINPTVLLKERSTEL", "experiment": "Inhibition of COX2 (unknown origin) at 10 umol/l by ELISA relative to control"}, "[13]": {"experiment": "Antioxidant activity assessed as ABTS radical scavenging activity by spectrophotometric analysis", "format": "functional", "summary_of_the_method": "(§4)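 Radical scavenging by ABTS, DPPH or hydroxyl radical, read spectrophotometrically. Activity was calculated from the percentage decrease in absorbance, with resveratrol as the positive control. Values are given with the standard deviation (SD).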"}, "[14]": {"experiment": "Antioxidant activity assessed as DPPH radical scavenging activity by spectrophotometric analysis", "format": "functional", "summary_of_the_method": "as §4"}, "[15]": {"experiment": "Antioxidant activity assessed as hydroxyl radical scavenging activity by spectrophotometric analysis", "format": "functional", "summary_of_the_method": "as §4"}}}
{"smiles": "C/C(=N\\c1ccc([N+](=O)[O-])cc1)N1N=C(c2ccc(-c3ccccc3)cc2)OC1c1ccccc1O", "note": "(stereo not given)", "values": [{"measurement": "Activity", "setting": "[1]", "result": "< 51.2", "unit": "%"}]}
{"smiles": "COc1ccc2c(c1)c(CC(=O)O)c(C)n2C(=O)c1ccc(Cl)cc1", "note": "[INDOMETHACIN]", "values": [{"measurement": "Activity", "setting": "Mus musculus [2]", "result": 5.15, "unit": "mg"}, {"measurement": "inhibition in vivo at 100 mg/kg", "setting": "Mus musculus [3]", "result": 43.6, "unit": "%"}, {"measurement": "inhibition in vivo at 100 mg/kg", "setting": "Mus musculus [4]", "result": 25.3, "unit": "%"}, {"measurement": "inhibition in vivo at 100 mg/kg", "setting": "Mus musculus [5]", "result": "52.3 to 58.3", "unit": "%"}, {"measurement": "inhibition in vivo at 100 mg/kg", "setting": "Mus musculus [6]", "result": 46.1, "unit": "%"}, {"measurement": "inhibition in vivo at 100 mg/kg", "setting": "Mus musculus [7]", "result": 30.4, "unit": "%"}, {"measurement": "inhibition in vivo at 100 mg/kg", "setting": "Mus musculus [8]", "result": 19.2, "unit": "%"}, {"measurement": "inhibition in vivo at 100 mg/kg", "setting": "Mus musculus [9]", "result": 12.5, "unit": "%"}, {"measurement": "inhibition in vivo at 50 mg/kg", "setting": "Mus musculus [10]", "result": 25.9, "unit": "%"}, {"measurement": "inhibition in vivo at 25 mg/kg", "setting": "Mus musculus [11]", "result": 19.1, "unit": "%"}]}
{"smiles": "Cc1cccc(-c2nnc(COc3ccc(/C=N/Nc4nc5ccccc5s4)cc3)o2)c1", "values": [{"measurement": "inhibition", "setting": "[12]", "result": 35, "unit": "%"}]}
{"smiles": "Oc1ccc(/C=C/c2cc(O)cc(O)c2)cc1", "note": "[RESVERATROL]", "values": [{"measurement": "IC50", "setting": "[13]", "result": 1.42, "unit": "mM"}, {"measurement": "IC50", "setting": "[14]", "result": 990, "unit": "µM"}, {"measurement": "IC50", "setting": "[15]", "result": 370, "unit": "mM"}]}
